Measured values: ChEMBL document CHEMBL1143122, “Novel analogs of D-e-MAPP and B13. Part 1: synthesis and evaluation as potential anticancer agents” (Bioorg Med Chem, 2008)

Legend:
NCI-H322M = assay: Antiproliferative activity against human NCI-H322M cells after 48 hrs; format: functional
In short: (§1)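 NCI 60-cell screen. Cells were grown in RPMI 1640 with 5% FBS and 2 mM L-glutamine, then plated at 5,000–40,000 cells/well according to doubling time and preincubated for 24 h at 37 °C in 5% CO2. Compounds were dissolved in DMSO at 400× the top final concentration and tested at five 10-fold dilutions from 10−4 to 10−8 M for 48 h. Growth was read spectrophotometrically; GI50 is 50% net protein reduction.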

OVCAR-5 = assay: Antiproliferative activity against human OVCAR5 cells after 48 hrs; format: functional; settings: OVCAR-5, 48 h; in short: as §1
SN12C = assay: Antiproliferative activity against human SN12C cells after 48 hrs; format: functional; in short: as §1
HCT-116 = assay: Antiproliferative activity against human HCT116 cells after 48 hrs; format: functional; settings: HCT-116, 48 h; in short: as §1
NCI-H460 = assay: Antiproliferative activity against human NCI-H460 cells after 48 hrs; format: functional; settings: NCI-H460, 48 h; in short: as §1
OVCAR-8 = assay: Antiproliferative activity against human OVCAR8 cells after 48 hrs; format: functional; settings: OVCAR-8, 48 h; in short: as §1
HCT-15 = assay: Antiproliferative activity against human HCT15 cells after 48 hrs; format: functional; in short: as §1
RPMI-8226 = assay: Antiproliferative activity against human RPMI8226 cells after 48 hrs; format: functional; settings: RPMI-8226, 48 h; in short: as §1
TK-10 = assay: Antiproliferative activity against human TK10 cells after 48 hrs; format: functional; settings: TK-10, 48 h
In short: (§2)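 NCI 60-cell-line screen. Lines grown in RPMI 1640 with 5% fetal bovine serum and 2 mM L-glutamine, plated at 5,000–40,000 cells/well according to doubling time, left 24 h at 37 °C in 5% CO2. Drug stocks in DMSO at 400-fold the top final concentration. Five 10-fold dilutions, 10−4 to 10−8 M, incubated 48 h. Growth read spectrophotometrically as net protein; GI50 taken as 50% reduction.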

CAKI-1 = assay: Antiproliferative activity against human CAKI1 cells after 48 hrs; format: functional; settings: CAKI-1, 48 h; in short: as §1
COLO 205 = assay: Antiproliferative activity against human COLO205 cells after 48 hrs; format: functional; settings: COLO 205, 48 h; in short: as §1
MOLT-4 = assay: Antiproliferative activity against human MOLT4 cells after 48 hrs; format: functional; settings: MOLT-4, 48 h; in short: as §1
[1] = Antiproliferative activity against human HL60(TB) cells after 48 hrs; format: functional, HL-60(TB); settings: HL-60, 48 h
In short: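 NCI 60-line panel screen: cells grown in RPMI 1640 with 5% fetal bovine serum and 2 mM L-glutamine, plated at 5,000–40,000 cells/well by doubling time, and preincubated 24 h at 37 °C in 5% CO2. Drugs were solubilised in DMSO at 400-fold the final maximum and tested at five 10-fold dilutions from 10−4 to 10−8 M for 48 h. Net protein was read spectrophotometrically, and the concentration giving 50% reduction was reported as log10 GI50.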

MDA-MB-231 = assay: Antiproliferative activity against human MDA-MB-231 cells after 48 hrs; format: functional; settings: MDA-MB-231, 48 h; in short: as §1
786-0 = assay: Antiproliferative activity against human 786-0 cells after 48 hrs; format: functional; settings: 786-0, 48 h; in short: as §1
RXF 393 = assay: Antiproliferative activity against human RXF393 cells after 48 hrs; format: functional; settings: RXF 393, 48 h; in short: as §1
Malme-3M = assay: Antiproliferative activity against human MALME3M cells after 48 hrs; format: functional; in short: as §1
NCI-H226 = assay: Antiproliferative activity against human NCI-H226 cells after 48 hrs; format: functional; settings: NCI-H226, 48 h; in short: as §1
SF-295 = assay: Antiproliferative activity against human SF295 cells after 48 hrs; format: functional; settings: SF-295, 48 h; in short: as §1
SK-MEL-2 = assay: Antiproliferative activity against human SKMEL2 cells after 48 hrs; format: functional; settings: SK-MEL-2, 48 h; in short: as §1
UACC-62 = assay: Antiproliferative activity against human UACC62 cells after 48 hrs; format: functional; settings: UACC-62, 48 h; in short: as §2
[2] = Antiproliferative activity against human NCI-ADR-RES cells after 48 hrs; format: functional; in short: as §1
BT-549 = assay: Antiproliferative activity against human BT549 cells after 48 hrs; format: functional; settings: BT-549, 48 h; in short: as §1
A498 = assay: Antiproliferative activity against human A498 cells after 48 hrs; format: functional; settings: A498, 48 h, read-out: Log TGI (converted); in short: as §1
NCI-H23 = assay: Antiproliferative activity against human NCI-H23 cells after 48 hrs; format: functional; settings: NCI-H23, 48 h; in short: as §1
[3] = read-out: Log LC50 (the source's name) (converted)

In the case of CCCCCCCCCCCCCCN[C@@H](C)[C@H](O)c1ccccc1, the GI50 (NCI-H322M) was 2.04 µM, the CC50 (NCI-H322M; [3]) was 6.61 µM and the TGI (NCI-H322M; read-out: Log TGI (converted)) was 3.72 µM. The GI50 (OVCAR-5) was 1.7 µM, the CC50 (OVCAR-5; [3]) was 5.75 µM and the TGI (OVCAR-5; read-out: Log TGI (converted)) was 3.16 µM. The GI50 (SN12C) was 1.82 µM, the LC50 (50% net cell kill) (SN12C) was 6.76 µM and the TGI (SN12C; read-out: Log TGI (converted)) was 3.47 µM. The GI50 (HCT-116) was 1.86 µM, the LC50 (HCT-116) was 6.46 µM and the TGI (HCT-116; read-out: Log TGI (converted)) was 3.47 µM. It also gave a GI50 (NCI-H460) of 1.91 µM, a CC50 (NCI-H460; [3]) of 6.31 µM and a TGI (NCI-H460; read-out: Log TGI (converted)) of 3.47 µM. The GI50 (OVCAR-8) was 1.91 µM, the TGI (OVCAR-8; read-out: Log TGI (converted)) was 4.07 µM and the LC50 (HCT-15) was 6.31 µM. It also gave a GI50 (HCT-15; Homo sapiens, HCT-15, 48 h) of 1.91 µM, an LC50 (HCT-15; Homo sapiens, HCT-15, 48 h) of 5.89 µM and a GI50 (RPMI-8226) of 2 µM. For the same compound, the TGI (RPMI-8226; read-out: Log TGI (converted)) was 4.37 µM, the GI50 (TK-10) was 2 µM and the CC50 (TK-10; [3]) was 6.17 µM. The TGI (TK-10; read-out: Log TGI (converted)) was 3.47 µM, the GI50 (CAKI-1) was 1.95 µM and the CC50 (CAKI-1; [3]) was 5.89 µM. For the same compound, the TGI (CAKI-1; read-out: Log TGI (converted)) was 3.39 µM, the GI50 (COLO 205) was 1.74 µM and the CC50 (COLO 205; [3]) was 6.17 µM. The TGI (COLO 205; read-out: Log TGI (converted)) was 3.31 µM, the GI50 (MOLT-4) was 2.29 µM and the TGI (MOLT-4; read-out: Log TGI (converted)) was 4.68 µM. It also gave a GI50 [1] of 2 µM, an LC50 [1] of 8.13 µM and a TGI ([1]; read-out: Log TGI (converted)) of 3.98 µM. It also gave a GI50 (MDA-MB-231) of 1.91 µM, an LC50 (50% lethal concentration) (MDA-MB-231) of 6.46 µM and a TGI (MDA-MB-231; read-out: Log TGI (converted)) of 3.55 µM. The GI50 (786-0) was 1.58 µM, the CC50 (786-0; [3]) was 5.89 µM and the TGI (786-0; read-out: Log TGI (converted)) was 3.09 µM. The GI50 (RXF 393) was 1.66 µM, the CC50 (RXF 393; [3]) was 6.03 µM and the TGI (RXF 393; read-out: Log TGI (converted)) was 3.16 µM. The GI50 (Malme-3M) was 2.04 µM, the LC50 (Malme-3M) was 6.46 µM and the TGI (Malme-3M; read-out: Log TGI (converted)) was 3.63 µM. For the same compound, the GI50 (NCI-H226) was 1.95 µM, the TGI (NCI-H226; read-out: Log TGI (converted)) was 3.8 µM and the GI50 (SF-295) was 1.78 µM. The LC50 (SF-295) was 6.46 µM, the TGI (SF-295; read-out: Log TGI (converted)) was 3.39 µM and the GI50 (SK-MEL-2) was 1.78 µM. It also gave a TGI (SK-MEL-2; read-out: Log TGI (converted)) of 3.72 µM, a GI50 (UACC-62) of 1.82 µM and an LC50 (UACC-62) of 6.31 µM. The TGI (UACC-62; read-out: Log TGI (converted)) was 3.39 µM, the GI50 [2] was 1.7 µM and the TGI ([2]; read-out: Log TGI (converted)) was 3.39 µM. For the same compound, the GI50 (BT-549) was 1.51 µM, the LC50 (BT-549) was 5.75 µM and the TGI (BT-549; read-out: Log TGI (converted)) was 2.95 µM. It also gave a TGI (A498) of 10 µM, a GI50 (NCI-H23) of 1.82 µM and a CC50 (NCI-H23; [3]) of 6.76 µM. It also gave a TGI (NCI-H23; read-out: Log TGI (converted)) of 3.55 µM.
